The text below walks through data of ChEMBL document CHEMBL4308829, “Design and Synthesis of Novel Positive Allosteric Modulators of α7 Nicotinic Acetylcholine Receptors with the Ability To Rescue Auditory Gating Deficit in Mice” (J Med Chem, 2018).

Series [1] can be described thus: Drug uptake in C57BL/6J mouse brain at 1 mg/kg, ip after 8 hrs by LC-MS/MS analysis. The class given is ADME, organism-based. As to conditions: read-out: Drug uptake. The essentials:
(§1)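 C57BL/6J mice given 1 mg/kg i.p. from a 0.4 mg/mL solution in 10% DMSO/50% PEG400/40% SBECD. Plasma and brain taken at 0.5, 2 and 8 h. Samples mixed with internal standard in methanol/acetonitrile (1:1), centrifuged and diluted 10x in methanol:water with 0.1% FA, then measured by HPLC-MS-MS. n = 3; ratio is brain over plasma concentration.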

The test system of series [2] is Mus musculus. In words: Anti-schizophrenic activity in ip dosed C57BL/6J mouse assessed as protection against MK-801-induced auditory gating deficit by measuring reduction in prepulse inhibition impairment at 8 to 16 dB prepulse intensity. It is filed as functional, organism-based.
A short description of series [3]: Half life in rat at 3 mg/kg, iv by LC-MS/MS analysis. The class given is ADME, organism-based. As to conditions: in vivo. The essentials:
(§2)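 Rat plasma stored at -20 °C, spiked with internal standard, protein-precipitated with methanol, centrifuged and filtered before LC-MS/MS. C18 column at 40 °C, acetonitrile/0.1% formic acid (80:20) isocratic at 0.5 mL/min. Positive ESI with MRM m/z 400.0->129.9. Parameters taken per rat by non-compartmental analysis, n = 3.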

Series [4] in a line: MRT in rat at 3 mg/kg, iv by LC-MS/MS analysis. It is filed as ADME, organism-based. As to conditions: in vivo. In short, it runs like this: as §2
The target of series [5] is T1, Neuronal acetylcholine receptor subunit alpha-7 (Homo sapiens, UniProt P36544). Put plainly: Induction of desensitization of human alpha7 nAChR expressed in Xenopus laevis oocytes assessed as acetylcholine-induced channel desensitization time constant at 10 uM at -90 mV holding potential by two-electrode voltage clamp method (reference value: 5.56 +/- 1.27). It is filed as cell-based. For orientation: In two-electrode clamp one electrode senses voltage and the other passes current.

For series [6], the system named is Mus musculus. Put plainly: Anti-schizophrenic activity in C57BL/6J mouse assessed as protection against MK-801-induced auditory gating deficit by measuring prepulse inhibition impairment at 1 mg/kg, ip at 8 to 16 dB prepulse intensity pretreated for 30 mins starting from 30 mins post alpha7 nAChR antagonist MLA treatment followed by MK-801 treatment and measured after 30 mins (reference value: 8.7%). It is filed as functional. On the set-up: scale not given: the % may be the effect or the level left. The essentials:
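Mice given MLA 3 mg/kg i.p. 30 min before, then compound 1 mg/kg i.p. 60 min before test and MK-801 0.1 mg/kg i.p. 30 min before test. PPI measured at prepulses 8-16 dB above 68 dB background. %PPI = (1 − prepulse-pulse/pulse-only)×100, one-way ANOVA.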

The target in series [7] is T1, Neuronal acetylcholine receptor subunit alpha-7. In words: Positive allosteric modulation of human alpha7 nAChR expressed in Xenopus laevis oocytes assessed as increase in acetylcholine-induced channel current by measuring maximum efficacy of acetylcholine at 10 uM at -90 mV holding potential preincubated for 2 mins followed by co-application with acetylcholine for 10 secs by two-electrode voltage clamp method (reference value: 109 +/- 2%). The class given is cell-based.

The nature of series [8]: Drug uptake in C57BL/6J mouse brain at 1 mg/kg, ip after 0.5 hrs by LC-MS/MS analysis. The class given is ADME, organism-based. The following applies: read-out: Drug uptake. The essentials: as §1
Series [9] is described as follows: MRT in rat at 60 mg/kg, po by LC-MS/MS analysis. It is filed as ADME, organism-based. The following applies: in vivo. In short, it runs like this:
as §2

The nature of series [10]: Clearance in rat at 3 mg/kg, iv by LC-MS/MS analysis. It is filed as ADME, organism-based. The following applies: in vivo. The essentials: as §2
The nature of series [11]: Ratio of drug level in C57BL/6J mouse brain to plasma at 1 mg/kg, ip after 2 hrs by LC-MS/MS analysis. As to conditions: read-out: BPR. The class given is ADME, organism-based. In short, it runs like this: as §1
A short description of series [12]: Apparent volume of distribution during terminal phase in rat at 60 mg/kg, po by LC-MS/MS analysis. The following applies: in vivo. The class given is ADME, organism-based. The essentials: as §2
The nature of series [13]: Ratio of drug level in C57BL/6J mouse brain to plasma at 1 mg/kg, ip after 0.5 hrs by LC-MS/MS analysis. The class given is ADME, organism-based. As to conditions: read-out: BPR. In short, it runs like this: as §1
Series [14] can be described thus: Tmax in rat at 60 mg/kg, po by LC-MS/MS analysis. It is filed as ADME, organism-based. As to conditions: in vivo. The essentials:
as §2

The nature of series [15]: Plasma concentration in C57BL/6J mouse at 1 mg/kg, ip after 0.5 hrs by LC-MS/MS analysis. It is filed as ADME, organism-based. In short, it runs like this:
as §1

A short description of series [16]: AUCinfinity in rat at 3 mg/kg, iv by LC-MS/MS analysis. It is filed as ADME, organism-based. Also on record: dose 3 mg/kg, route intravenous, time infinity. As to conditions: in vivo. In short, it runs like this:
as §2

Series [17] addresses Neuronal acetylcholine receptor; alpha4/beta2 (Rattus norvegicus) (UniProt P09483+P12390). In words: Positive allosteric modulation of rat alpha4beta2 nAChR expressed in Xenopus laevis oocytes assessed as increase in acetylcholine-induced channel current at 10 uM at -90 mV holding potential by two-electrode voltage clamp method. It is filed as cell-based. In short, it runs like this: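 Rat α3β4 or α4β2 subunit cRNAs (~2 ng total, 1:1) injected into oocytes, which were kept at 16 °C in ND96. Two-electrode voltage clamp at -90 mV, 24-72 h post-injection, in Ringer's containing atropine at room temperature.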

Series [18] is described as follows: Ratio of drug level in C57BL/6J mouse brain to plasma at 1 mg/kg, ip after 8 hrs by LC-MS/MS analysis. As to conditions: read-out: BPR. The class given is ADME, organism-based. In short, it runs like this: as §1
In series [19] the target is T1, Neuronal acetylcholine receptor subunit alpha-7. Put plainly: Positive allosteric modulation of human alpha7 nAChR expressed in Xenopus laevis oocytes assessed as increase in acetylcholine-induced channel current at 10 uM at -90 mV holding potential preincubated for 2 mins followed by co-application with acetylcholine for 10 secs by two-electrode voltage clamp method relative to control. It is filed as cell-based.

Series [20] relates to Mus musculus. Put plainly: Anti-schizophrenic activity in C57BL/6J mouse assessed as protection against MK-801-induced auditory gating deficit by measuring prepulse inhibition impairment at 1 mg/kg, ip at 8 to 16 dB prepulse intensity pretreated for 30 mins followed by MK-801 treatment and measured after 30 mins (reference value: 8.7%). The class given is functional. Also on record: scale not given: the % may be the effect or the level left.

Series [21] in a line: Cmax in rat at 3 mg/kg, iv by LC-MS/MS analysis. It is filed as ADME, organism-based. On the set-up: dose 3 mg/kg, route intravenous. The following applies: in vivo. The essentials:
as §2

Series [22] is described as follows: Plasma concentration in C57BL/6J mouse at 1 mg/kg, ip after 8 hrs by LC-MS/MS analysis. It is filed as ADME, organism-based. The essentials: as §1
The nature of series [23]: Cmax in rat at 60 mg/kg, po by LC-MS/MS analysis. It is filed as ADME, organism-based. Also on record: dose 60 mg/kg, route oral. The following applies: in vivo. In short, it runs like this: as §2
For series [24], the target named is T2, 5-hydroxytryptamine receptor 3A (Homo sapiens) (UniProt P46098).
T2 sequence (whole entry): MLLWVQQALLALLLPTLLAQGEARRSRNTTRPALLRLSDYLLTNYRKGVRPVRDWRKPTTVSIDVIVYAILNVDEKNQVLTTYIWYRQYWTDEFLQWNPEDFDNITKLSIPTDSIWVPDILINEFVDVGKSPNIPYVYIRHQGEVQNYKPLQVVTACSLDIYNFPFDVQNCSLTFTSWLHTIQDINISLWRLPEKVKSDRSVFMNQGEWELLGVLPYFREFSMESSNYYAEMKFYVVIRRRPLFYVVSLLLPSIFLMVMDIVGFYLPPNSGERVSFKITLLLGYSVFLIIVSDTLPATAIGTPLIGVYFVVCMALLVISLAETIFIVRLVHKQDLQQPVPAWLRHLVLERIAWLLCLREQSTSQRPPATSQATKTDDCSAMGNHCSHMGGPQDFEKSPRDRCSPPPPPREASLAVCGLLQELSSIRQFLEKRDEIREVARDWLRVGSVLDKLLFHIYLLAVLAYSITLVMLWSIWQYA
Put plainly: Positive allosteric modulation of human 5-HT3A receptor expressed in Xenopus laevis oocytes assessed as increase in 5-HT-induced channel current at 10 uM at -90 mV holding potential by two-electrode voltage clamp method. The class given is cell-based.

Each structure is given as a SMILES string. The source made the active and inactive calls. The rule behind the calls is not given here.

T1 sequence (P36544 whole entry): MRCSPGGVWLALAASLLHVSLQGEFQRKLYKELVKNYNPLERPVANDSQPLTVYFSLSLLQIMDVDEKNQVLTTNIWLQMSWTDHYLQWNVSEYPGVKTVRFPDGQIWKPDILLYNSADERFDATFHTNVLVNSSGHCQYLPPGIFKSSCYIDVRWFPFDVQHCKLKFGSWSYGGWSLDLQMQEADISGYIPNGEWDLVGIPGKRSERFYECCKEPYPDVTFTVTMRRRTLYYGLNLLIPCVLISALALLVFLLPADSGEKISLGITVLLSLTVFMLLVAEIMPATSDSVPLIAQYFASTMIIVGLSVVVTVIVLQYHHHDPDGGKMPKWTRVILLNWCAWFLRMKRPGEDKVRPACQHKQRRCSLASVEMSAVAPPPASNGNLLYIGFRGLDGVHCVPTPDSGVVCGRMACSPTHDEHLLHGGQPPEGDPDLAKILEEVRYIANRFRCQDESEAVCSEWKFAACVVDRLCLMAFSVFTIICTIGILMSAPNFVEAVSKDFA

`Cc1cccc(Cl)c1-n1cnc2nc(SCc3ccccc3)sc2c1=O`: the figures for the concentration at 8 h in [1] and in series [22] were 3.7 ng/g and 0.9 ng/mL, respectively. Also, the Activity entry in series [2] was “Dose-dependent effect”; in series [5], 6.54; in series [6], 14%; in [20], 30%. The half-life in [3] is 10.8 h. Besides, the results for the MRT in [4] and in series [9] were 7 h and 9.5 h, respectively. For the same compound, the Emax in series [7] is 1540%. For the same compound, the concentration at 0.5 h was 84.7 ng/g in [8] and 34.3 ng/mL in series [15]. Also, the clearance in [10] was determined as 5 mL/h/kg. In addition, the Kp at 2 h in series [11] was determined as 2.7. Moreover, the Vd/F in series [12] was found to be 0.6 L/kg. Besides, the Kp at 0.5 h in series [13] is 2.5. Further, the Tmax in series [14] is 1.3 h. In series [16], this compound had an AUC(0-inf) of 680 ng·h/mL. Also, the result in series [17] and in series [24] was inactive. The Kp at 8 h in series [18] is 2.3. Also, the %max in [19] amounted to 1630%. The Cmax in [21] came to 700 ng/mL; in series [23], 200 ng/mL.

The term half-life denotes the time in which the quantity being followed falls by half. Broadly, the MRT is the average time that molecules of a dose stay in the body. Broadly, the Emax is the size of the effect at its maximum, as opposed to the concentration needed. For orientation: clearance means the rate of elimination divided by the concentration. By Vd/F is commonly meant the apparent distribution volume after extravascular dosing. One may read the Tmax as the time from dosing to the highest level. What is called AUC(0-inf) is total exposure, with the tail of the curve extrapolated. One may read the Cmax as the maximum level reached in the sampled fluid or tissue.
